Shown are actives, neighbours in structure and some others; about 1.7% of the full set was active somewhere.
STEP inh – STEP (human) phosphatase inhibition; recombinant STEP, OMFP fluorogenic substrate, fluorescence; inhibition, % at 20 µM; actives 0.25% (n = 360,000);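 active means inhibition at 20 µM, scaled per plate between control wells, above about 37%, limit read from the data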
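System: STEP (striatal-enriched tyrosine phosphatase) enzyme, cell-free; medium: Bis-Tris pH 6.0 buffer with DTT, detergent; dosing: 20 µM, 1% DMSO; times: reaction 20 min, ambient temperature; detection: fluorescence, 480/540 nm; read-out basis: normalized % inhibition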
SUMO1 PPI mod – SUMO1-SIM interaction modulation. inhibition, % at 20 µM. actives 0.33% (n = 360,000). AID 602429. P63165. SUMO1 binding to a labelled peptide, TR-FRET, 1 h; in the data active means inhibition above about 37%
Target sequence (P63165 whole entry, looked up): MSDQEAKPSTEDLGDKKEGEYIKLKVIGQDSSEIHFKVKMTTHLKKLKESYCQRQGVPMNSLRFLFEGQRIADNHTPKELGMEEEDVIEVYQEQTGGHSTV
LMPTP block – LMPTP (human) inhibition; P24666; recombinant LMPTP-A, OMFP fluorogenic substrate, fluorescence intensity; inhibition, % at 20 µM; actives 0.22% (n = 360,000); AID 651560;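 active means compounds that cut the enzyme signal by at least half of the control window in the single-dose screen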
Target sequence (P24666 whole entry, looked up): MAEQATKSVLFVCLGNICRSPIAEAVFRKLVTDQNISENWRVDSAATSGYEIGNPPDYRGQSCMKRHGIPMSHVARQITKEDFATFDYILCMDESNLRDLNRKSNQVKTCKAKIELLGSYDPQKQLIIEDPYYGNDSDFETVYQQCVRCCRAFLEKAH
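Assay system: LMPTP-A, protein tyrosine phosphatase of low molecular weight / Medium: pH 6.0 Bis-Tris buffer with DTT and Triton X-100 / Schedule: 50 min enzyme reaction at room temperature, protected from light / Measured by: endpoint fluorescence intensity from OMFP dephosphorylation / Read-out basis: % inhibition relative to no-enzyme and uninhibited control wells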
Scp1 inh – blocks human Scp-1 phosphatase activity. AID 493091. Recombinant Scp1, phosphopeptide, malachite green phosphate absorbance. actives 0.88% (n = 340,000). inhibition, % at 20 µM. Q9GZU7;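 active means inhibition above about 50% at 20 µM, limit read from the data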
Target sequence (Q9GZU7 76-261 limits assumed): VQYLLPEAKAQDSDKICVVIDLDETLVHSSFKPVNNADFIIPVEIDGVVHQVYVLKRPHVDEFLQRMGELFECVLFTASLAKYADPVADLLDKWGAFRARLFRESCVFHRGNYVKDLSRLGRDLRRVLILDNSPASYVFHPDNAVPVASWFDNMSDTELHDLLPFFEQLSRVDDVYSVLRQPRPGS
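Test system: SCP-1 phosphatase catalytic domain, residues 76-261 | Compound dosing: One concentration, 20 µM, with 1.0% DMSO | Schedule: 45 min room-temperature reaction, 5 min colour, 30 min stabiliser | Detection: Absorbance at 630 nm | Read-out basis: % inhibition of SCP-1 phosphate liberation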
DNMT1 block – DNMT1 (human) enzyme inhibition; DNMT1 molecular beacon, Hinp1I cleavage, fluorescence; actives 0.83% (n = 360,000); P26358; inhibition (reported as % activation of signal), % at 10 µM; in the data active means inhibition above about 50%
DNMT1 interf DR – shows spectral interference in the DNMT1 beacon assay; 200 tested, under 10 active; shares compounds with DNMT1 block; IC50, µM; molecular beacon fluorescence, spectral interference counter-screen; call rule not given here
DNMT1 confirm – confirmation of human DNMT1 inhibitors. actives 8% (n = 2,300). DNMT1 molecular beacon HinP1I cleavage, fluorescence. inhibition, % at 10 µM. shares compounds with DNMT1 block. AID 602385;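 active means average inhibition of at least 30% in the single-concentration confirmation test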
DNMT1 interf – beacon fluorescence artifact counter-screen; shares compounds with DNMT1 block; DNMT1 molecular beacon spectral interference counterscreen, fluorescence 485/520; activation (fluorescence interference), % at 10 µM; actives 1% (n = 2,300); AID 602387;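 active means activation of at least 30% at 10 µM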;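 further: DNMT1 catalytic domain with a HinP1I cleavage step and a FAM/dabcyl DNA beacon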
Numbers stand for hits; n = inactive; x = not tested or not shown.

SMILES | STEP inh | SUMO1 PPI mod | LMPTP block | Scp1 inh | DNMT1 block | DNMT1 confirm | DNMT1 interf | others
O=C(CSc1ncn[nH]1)N/N=C/c1ccc(C(F)(F)F)cc1 | n | n | n | n | n | x | x
CCCCCC(=O)Nc1cc(S(=O)(=O)N2CCCCC2)ccc1N1CCCCC1 | n | n | n | n | n | x | x
Cc1cccc(NC(=O)CSc2nnc(-c3ccco3)c(-c3ccco3)n2)c1C | n | n | n | 63 | 106 | n | n
O=C(NNC(=O)c1cc(-c2ccco2)nc2ccccc12)c1ccccc1 | n | n | n | n | n | x | x
CN(C)c1ccc(CCc2ccc(N)cc2)cc1 | n | n | n | n | n | x | x
O=C(O)c1cccnc1SCC(=O)N1CCCc2ccccc21 | n | n | n | n | n | x | x
N=C1/C(=C\c2ccc(SCc3ccco3)o2)C(=O)N=C2SC=NN12 | n | 43 | n | n | 106 | n | n
O=C(N/N=C/c1ccc(OC(=O)c2cccs2)cc1)c1ccccn1 | n | n | n | n | n | x | x
COc1ccccc1CNC(=O)CN(C)S(=O)(=O)c1ccc2c(c1)c(=O)n(C)c(=O)n2C | n | n | n | n | n | x | x
Cc1ccc(Sc2ccc(/C=C3/C(=O)NN(c4ccccc4)C3=O)o2)cc1 | n | n | n | n | 65 | n | n
O=C(CN1C(=O)/C(=C\c2ccco2)SC1=S)Nc1ccc(O)cc1C(=O)O | 79.5 | 87.0 | n | 56.6 | 90.1 | n | n
COc1ccc(CCNC(=O)C2CCCN(S(=O)(=O)c3ccccc3)C2)cc1 (stereo not drawn) | n | n | n | n | 82 | n | n
O=C1NN(c2ccccc2)C(=O)/C1=C/c1ccc(Sc2ccc(Cl)cc2)o1 | n | n | n | n | 88 | n | n
C[C@H](NC(=O)c1ncn2c1c(=O)[nH]c1ccccc12)c1ccccc1 | n | n | n | x | n | x | x
Nc1ccc2nc(CCCO)[nH]c2c1 | n | n | n | n | n | x | x
O=C(O)c1ccc(N2CCCCC2)cc1O | n | n | n | n | n | x | x
C[C@H](NC(=O)c1ccco1)C(=O)Nc1nc(-c2ccccn2)cs1 | n | n | n | n | 77 | n | n
O=C(N/N=C\c1ccc(Br)o1)C1COc2ccccc2O1 (stereo not drawn) | n | n | n | n | 51.3 | n | n
CCc1cc(=O)oc2cc(C)c(CN3CCCC3)c(O)c12 | n | n | n | n | 87 | n | n
CCCCn1c(NC(=O)CC)c(C#N)c2nc3ccccc3nc21 | n | n | n | n | 74 | n | n
CCOC(=O)N1CCN(C(=O)/C(=C/c2cccs2)NC(=O)c2ccc(OC)c(OC)c2)CC1 | n | n | n | n | n | x | x
Cc1ccc(C)n1/N=C1/NC(=O)CS1 | n | n | n | n | 90.3 | n | n
C=C(C)C(=O)Nc1ccc(OC(F)(F)C(F)F)c(NC(=O)C(=C)C)c1 | n | n | n | n | 56 | n | n
COCCOC(=O)c1[nH]c2c(c1C)C(=O)CC(c1ccc(F)cc1)C2 (stereo not drawn) | n | n | n | n | n | x | x
OC1CNc2c(ccc3ccccc23)C1 (stereo not drawn) | n | n | n | n | n | x | x
Cc1nn(Cc2ccc(Cl)c(Cl)c2)c(C)c1NC(=O)c1cc(-c2ccc3c(c2)OCO3)on1 | n | n | n | n | 76 | n | n
O=C1NC(=O)/C(=C\c2ccc(Sc3ccc(Cl)cc3)o2)N1 | n | n | n | n | n | x | x
CC(C)c1nc(SCC(=O)Nc2c[nH]c(=O)[nH]c2=O)c2cnn(-c3ccccc3)c2n1 | n | n | n | n | 53 | n | n
Cn1c(=O)c2ncn(CC(=O)NCCOc3ccccc3)c2n(C)c1=O | n | n | n | n | n | x | x

From PubChem BioAssay
